Shown are actives, neighbours in structure and some others; about 1.9% of the full set was active somewhere.
Neddyl block: inhibitors of cullin neddylation, primary screen, biochemical, TR-FRET, uHTS, NAE and Ubc12; 0.58% of 360,000 active; inhibition, % at 25 µM; in the data active = inhibition above about 36%
Target sequence (P61081 whole entry, looked up): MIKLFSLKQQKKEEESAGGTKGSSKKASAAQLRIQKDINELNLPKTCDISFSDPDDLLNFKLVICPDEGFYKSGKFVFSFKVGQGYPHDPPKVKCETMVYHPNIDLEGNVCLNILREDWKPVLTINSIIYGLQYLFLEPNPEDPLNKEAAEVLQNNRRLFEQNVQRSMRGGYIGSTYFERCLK
Target sequence (Q13564 whole entry, looked up): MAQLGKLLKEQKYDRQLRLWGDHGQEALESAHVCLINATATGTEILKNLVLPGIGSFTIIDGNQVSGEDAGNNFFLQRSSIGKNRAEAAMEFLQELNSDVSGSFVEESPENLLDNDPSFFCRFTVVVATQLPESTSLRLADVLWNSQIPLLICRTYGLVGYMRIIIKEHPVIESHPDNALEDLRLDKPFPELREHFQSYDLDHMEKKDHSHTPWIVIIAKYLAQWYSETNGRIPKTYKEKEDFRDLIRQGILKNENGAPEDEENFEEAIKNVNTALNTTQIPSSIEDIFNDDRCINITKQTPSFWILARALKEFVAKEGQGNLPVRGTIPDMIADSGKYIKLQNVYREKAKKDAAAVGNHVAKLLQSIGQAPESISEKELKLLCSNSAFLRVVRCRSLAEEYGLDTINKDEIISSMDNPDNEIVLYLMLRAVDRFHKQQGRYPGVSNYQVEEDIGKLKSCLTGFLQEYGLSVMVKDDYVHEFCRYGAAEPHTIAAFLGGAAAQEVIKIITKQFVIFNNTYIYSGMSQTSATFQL
SR-BI uptake up: activators of SR-BI mediated DiI-HDL uptake, primary screen, ldlA[mSR-BI] CHO cells, DiI fluorescence. 3 h; 100 = double the neutral-control signal. activation, % at 12.5 µM. 0.096% of 320,000 active. AID 504775, 2011;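 active = mean replicate activation of at least 60% and every replicate at or above 60%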
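Assay system: CHO ldlA[mSR-BI] cells, LDL receptor-null, SR-BI overexpressing; medium: Ham's F12 with 0.5% BSA, HEPES 25 mM, pH 7.4; also added: DiI-HDL 10 µg/mL; timing: 3 h uptake period with compound, 37 °C; signal: DiI fluorescence, bottom read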
SR-BI DiI inh: inhibitors of SR-BI mediated HDL lipid uptake, primary screen, ldlA[mSR-BI] cells, fluorescence, single point | Scavenger receptor class B member 1 (Mus musculus), Q61009 | ldlA[mSR-BI] CHO cells, DiI-HDL uptake fluorescence, 3 h | inhibition, % at 12.5 µM | 0.96% of 320,000 active | AID 488896, 2010;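 active = mean replicate inhibition of at least 70% and a set share of replicates each scoring 70 or more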
UBC13 polyUb: UBC13 polyubiquitin chain formation inhibitors, primary screen, biochemical, TR-FRET, uHTS | inhibition, % at 20 µM | 0.47% of 330,000 active; in the data active = inhibition above about 45%, passing the limit was not always enough
Numbers stand for hits; n = inactive; x = no result shown.

SMILES	Neddyl block	SR-BI uptake up	SR-BI DiI inh	UBC13 polyUb
CC[C@H](C)[C@@H](C(=O)NCCCCCCCCCCC(=O)N1CCN(C(=O)OC(C)(C)C)CC1)n1cc(CCCCCNC(=O)OC(C)(C)C)nn1	n	n	70.7	n
COC(=O)c1ccccc1NC(=O)N1CCN(c2ccccc2F)CC1	n	n	n	n
CCc1nnc(NC(=O)[C@@H](NS(=O)(=O)c2ccc3c(c2)OCCO3)C(C)C)s1	n	n	n	x
COCCNC(=O)CSc1nc(-c2ccc(OC)c(OC)c2)cc(C(F)(F)F)n1	40	n	n	n
COc1ccc(/C=N/NC(=O)c2cc(-c3ccccc3OC)nc3ccccc23)cc1COC(C)=O	38.9	n	n	n
COc1ccc(CCNC(=O)CCCn2c(=O)c3cccn3c3cccnc32)c(OC)c1	n	n	71.3	n
COc1ccc(-c2csc(Nc3ccc(S(N)(=O)=O)cc3)n2)cc1	n	107.9	n	n
COc1ccc2sc(-c3ccc(SC)cc3)c(C#CC(C)(C)O)c2c1	n	n	n	n
COc1cc(C(O)c2nc(-c3cccc(C(C)C)c3)cs2)ccc1F (stereo not given)	n	x	x	x
Cc1cccc(NC(=O)Cn2nc(-c3ccco3)ccc2=O)c1C	43	x	x	n
CCc1cc(Br)ccc1NC(=S)NCCc1ccccc1	n	n	76.3	n
CSc1ccccc1NC(=O)CN(C)C(=O)c1ccc(-n2cccn2)cc1	n	n	n	n
CN(C(=O)c1cccc(NC(=O)Cc2cccc(NC(=O)C3CCN(C(=O)C4CCCCC4)CC3)c2)c1)C1CCC1	n	n	n	x
Cc1[nH]n(-c2ccccc2)c(=O)c1/C=N/NC(=O)c1cccc([N+](=O)[O-])c1	n	n	111.8	n
Cc1cc(C)n(-c2ccc(NC(=O)C3CCCCN3C(=O)c3sccc3C)cc2)n1 (stereo not given)	n	n	n	n
CC[C@H](C)[C@@H](C(=O)NCCCCCCCCCCC(=O)N1CCN(C(=O)OC(C)(C)C)CC1)n1cc(CCCCN=C(NC(=O)OC(C)(C)C)NC(=O)OC(C)(C)C)nn1	x	x	x	70.9
CC(Sc1n[nH]c(=O)n1Cc1ccccc1)C(=O)NCC1CCCO1 (stereo not given)	n	n	n	n
Cc1cc(N/N=C/c2ccc(O)c(C)c2O)nc(-c2ccccc2O)n1	x	n	104	x
Cc1cc([N+](=O)[O-])ccc1NC(=O)Nc1ccccc1F	n	n	93.8	n
Cc1ccnc(Nc2nc(-c3ccc(O)cc3O)cs2)c1	n	n	83.0	n
Cc1oc(-c2ccccc2F)nc1CS(=O)CC(=O)NC1CCCCC1 (stereo not given)	n	n	n	n
CCOC(=O)CCCCCC(=O)Nc1ccc2c(c1)C(=O)N([C@@H](C)CO)C[C@@H](C)[C@H](CN(C)C(=O)Nc1ccccc1)OCCCC[C@H](C)O2	n	x	x	x
C=CCNC(=S)/N=c1/ccccn1C	n	n	n	n
COc1cc(N/N=C/c2ccc(N(C)C)cc2)ncn1	40.0	n	n	n
CCOc1ccc2[nH]c(=O)c(CN(Cc3ccco3)Cc3nnnn3Cc3ccccc3)cc2c1	n	n	n	n
SMILES	Neddyl block	SR-BI uptake up	SR-BI DiI inh	UBC13 polyUb
CCC(CCC(=O)NNC(=O)Cc1ccc([N+](=O)[O-])cc1)C(=O)O (stereo not given)	n	n	n	n
CSc1cccc(NC(=O)CCn2c(=O)c3cccn3c3cccnc32)c1	n	n	77.2	n
CCOC(=O)C(=CNc1ccc2c(c1)nnn2-c1ccc(Cl)cc1)C(=O)OCC	43.9	n	n	n
CC(C)C(=O)N1CCN(c2ccccc2NC(=O)c2ccc(C#N)cc2F)CC1	n	n	n	n
Cc1ccc(C(=O)Nc2cccc(-c3ccc(N4CCOCC4)nn3)c2)cc1C	n	n	77	n
CCOc1ccccc1NC(=O)C1C2CCC3C(CCC21)C3(Cl)Cl (stereo not given)	n	n	73.0	n
CC1Cn2c(nnc2-c2ccccc2O)S1 (stereo not given)	n	n	n	n
Cc1ccccc1SCC(=O)OCC(=O)NCCNC(=O)COC(=O)CSc1ccccc1C	n	n	n	n
COc1ccc(-c2nc(C#N)c(NCc3cccnc3)o2)cc1OC	41.8	n	n	n
NC(=O)c1c(NC(=O)c2ccc(N3C(=O)CCC3=O)cc2)sc2c1CCCC2	n	n	75.4	n
CCN(c1ccc(C)cc1C)S(=O)(=O)c1nnc(NC(=O)C(C)(C)C)s1	n	n	n	n
OC(c1cccnc1)c1nc(-c2ccc3c(c2)OCO3)cs1 (stereo not given)	n	x	x	x
N=c1n(CCN2CCOCC2)c2ccccc2n1CC(=O)c1cccc([N+](=O)[O-])c1	n	n	76.9	n
COc1cc(CNCCc2ccccc2)ccc1OCC(=O)NC(C)(C)C	n	n	n	n
O=C(CSc1nnc2ccc(-c3ccc(Br)cc3)nn12)NCC1CCCO1 (stereo not given)	n	n	n	n
COc1ccccc1-c1cc(C(=O)N/N=C/c2ccc(C)s2)c2ccccc2n1	n	n	77.1	n
CC(=O)Cn1c2ccccc2n2nc(CCC(=O)O)c(=O)nc12	x	n	n	n
COc1ccc(C2(C)NC(=O)NC2=O)cc1OC (stereo not given)	n	x	x	n
COc1ccc(-c2csc(Nc3ncccc3C)n2)cc1OC	n	n	72	n
COc1ccc(OC)c(Cc2nnc(CCC(=O)N3CCN(C4CCCC4)CC3)o2)c1	n	n	n	n
CCCNC(=O)C1(C)CCCN(Cc2ccccc2N(C)C)C1 (stereo not given)	n	x	x	x
O=C(Nc1ccccc1)Nc1cc([N+](=O)[O-])ccc1F	n	n	n	n
Cc1cc(C)c2[nH]c(O)c(N=NC(=O)c3cc4c(s3)CCCC4)c2c1	x	x	x	n
COc1ccc(-c2[nH]n(-c3ccc([N+](=O)[O-])cc3)c(=O)c2C=NCc2ccccc2)cc1	n	n	87.4	n
Cc1ccc(C(=O)N2c3ccccc3N=C(c3ccccc3)C2C(=O)NC(C)C)cc1 (stereo not given)	n	x	x	x
SMILES	Neddyl block	SR-BI uptake up	SR-BI DiI inh	UBC13 polyUb
COc1ccc(C)cc1S(=O)(=O)N(C)CC(=O)NCc1ccncc1	n	x	x	n
COc1ccc(-c2nnc3ccc(SCC(=O)N4CCCC4)nn23)cc1	n	n	n	n
COc1ccc(C(=O)NC2CCN(CC(=O)Nc3cccc(C)c3)CC2)cc1OC	n	n	80	n
O=C(CSc1cccc2cccnc12)N/N=C/c1ccc(O)cc1	n	x	x	n
CC/C(=N/NC(=O)c1ccccc1O)c1c(C)[nH]n(-c2ccccc2)c1=O	n	n	137.0	n
Cc1ccc(C(=O)Nc2ccc3c(c2)C(=O)N(CC2CCCO2)C3=O)cc1 (stereo not given)	61	n	n	n
Nc1cc(C(=O)O)ccc1Nc1ccccc1	48.5	n	n	n
O=C(Cn1cc(COc2c(F)c(F)c(Br)c(F)c2F)nn1)c1ccc(O)cc1	n	n	n	x
CCCN1c2cccc3cccc(c23)S1(=O)=O	47.9	n	n	n

Assay outcomes deposited in PubChem BioAssay by several laboratories.
